From ChEMBL document CHEMBL4425120, “N1-Azinylsulfonyl-1H-indoles: 5-HT6 Receptor Antagonists with Procognitive and Antidepressant-Like Properties” (ACS Med Chem Lett, 2016)
Calls of active or inactive are those of the source. The calls are words filed in the database; no cut-off is given here.

Columns and labels:
[1] = Drug uptake in Wistar rat brain at 3 mg/kg, ip after 30 mins by LC-MS/MS analysis; format: ADME, organism-based; details: read-out: Drug uptake
Method in brief: (§1)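 Male Wistar rats received a single 3 mg/kg i.p. dose. Brain and plasma drug levels were measured at 15, 30 and 90 min after dosing. Brain level is expressed as ng/g tissue, alongside the brain-to-plasma concentration ratio.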

Homo sapiens [2] = organism: Homo sapiens; test: Selectivity ratio of Ki for human 5-HT1A receptor expressed in HEK293 cells to Ki for human 5-HT6 receptor expressed in HEK293 cells; format: cell-based
Homo sapiens [3] = organism: Homo sapiens; test: Selectivity ratio of Ki for human 5-HT2A receptor expressed in HEK293 cells to Ki for human 5-HT6 receptor expressed in HEK293 cells; format: cell-based
[4] = biological target: T1, 5-hydroxytryptamine receptor 1A (Homo sapiens, UniProt P08908); test: Displacement of [3H]-8-OH-DPAT from human 5-HT1A receptor expressed in HEK293 cells by microbeta liquid scintillation counting; format: cell-based
T1 sequence (P08908 whole entry): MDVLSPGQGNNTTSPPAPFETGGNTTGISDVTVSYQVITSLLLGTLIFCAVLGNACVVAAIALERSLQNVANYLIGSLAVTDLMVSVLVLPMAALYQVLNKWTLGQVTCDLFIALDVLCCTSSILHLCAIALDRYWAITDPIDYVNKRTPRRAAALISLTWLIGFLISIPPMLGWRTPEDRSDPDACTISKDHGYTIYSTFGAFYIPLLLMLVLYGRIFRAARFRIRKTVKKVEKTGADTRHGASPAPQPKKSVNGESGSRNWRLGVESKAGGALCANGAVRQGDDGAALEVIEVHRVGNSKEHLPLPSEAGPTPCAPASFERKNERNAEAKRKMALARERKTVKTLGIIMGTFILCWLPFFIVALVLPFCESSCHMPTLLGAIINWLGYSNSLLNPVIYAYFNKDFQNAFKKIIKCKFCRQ
Method in brief: (§2)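 Ki values reported as the mean of two independent radioligand binding experiments.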

Homo sapiens [5] = organism: Homo sapiens; test: Selectivity ratio of Ki for human 5-HT7B receptor expressed in HEK293 cells to Ki for human 5-HT6 receptor expressed in HEK293 cells; format: cell-based
[6] = biological target: 5-hydroxytryptamine receptor 7 (Homo sapiens, UniProt P34969); test: Displacement of [3H]-5-CT from human 5-HT7B receptor expressed in HEK293 cells by microbeta liquid scintillation counting; format: cell-based; method in brief: as §2
Rattus norvegicus [7] = test: Antidepressant activity in Sprague-Dawley rat assessed as increase in climbing time at 0.3 mg/kg, ip adminstered 60 mins prior to testing measured for 5 mins by forced swimming test; format: functional, organism-based
Method in brief: (§3)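 Modified forced swim test in rats with i.p. dosing. Immobility time and climbing time were scored. Data are mean ± SEM, n = 7–8 animals per group, compared against the vehicle-treated group.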

D(3) dopamine receptor [8] = biological target: T2, D(3) dopamine receptor (Homo sapiens, UniProt P35462); test: Displacement of [3H]-methyl-spiperone from human recombinant dopamine D3 receptor expressed in CHO cells after 60 mins by scintillation counting; format: cell-based
[9] = biological target: 5-hydroxytryptamine receptor 6 (Homo sapiens, UniProt P50406); test: Displacement of [3H]-LSD from human 5-HT6 receptor expressed in HEK293 cells by microbeta liquid scintillation counting; format: cell-based; method in brief: as §2
Rattus norvegicus [10] = test: Antidepressant activity in Sprague-Dawley rat assessed as reduction in immobility time at 0.3 mg/kg, ip adminstered 60 mins prior to testing measured for 5 mins by forced swimming test; format: functional, organism-based; method in brief: as §3
Cytochrome P450 2D6 = Cytochrome P450 2D6 (Homo sapiens, UniProt P10635); test: Inhibition of human CYP2D6 expressed in supersomes assessed as bufuralol 1'-hydroxylation after 15 mins by HPLC analysis; format: ADME
[11] = biological target: Histamine H1 receptor (Homo sapiens) (UniProt P35367); test: Displacement of [3H]pyrilamine from human recombinant histamine H1 receptor expressed in HEK293 cells after 60 mins by scintillation counting.; format: cell-based
[12] = Mutagenicity in Salmonella typhimurium TA1535 at 0.2 to 16 ug/ml after 48 hrs by Ames test; format: toxicity; details: salmonella enterica subsp. enterica serovar typhimurium
Cytochrome P450 2C9 = Cytochrome P450 2C9 (Homo sapiens, UniProt P11712); test: Inhibition of human CYP2C9 expressed in supersomes assessed as diclofenac 4'-hydroxylation after 15 mins by HPLC analysis; format: ADME
[13] = biological target: 5-hydroxytryptamine receptor 2C (Homo sapiens) (UniProt P28335); test: Displacement of [3H]mesulergine from human recombinant 5-HT2C receptor expressed in HEK293 cells after 120 mins by scintillation counting; format: cell-based
[14] = biological target: Muscarinic acetylcholine receptor M1 (Homo sapiens) (UniProt P11229); test: Displacement of [3H]pirenzepine from human recombinant muscarinic M1 receptor expressed in CHO cells after 60 mins by scintillation counting; format: cell-based
[15] = biological target: Sodium-dependent serotonin transporter (Homo sapiens) (UniProt P31645); test: Displacement of [3H]imipramine from human recombinant SERT expressed in CHO cells after 60 mins by scintillation counting; format: cell-based
[16] = biological target: Adrenergic receptor alpha-1 (Rattus norvegicus) (UniProt P15823+P23944+P43140); test: Displacement of [3H]prazosin from rat cerebral cortex adrenergic alpha 1 receptor after 60 mins by scintillation counting
[17] = biological target: Alpha-2C adrenergic receptor (Homo sapiens) (UniProt P18825); test: Displacement of [3H]RX 821002 from human recombinant adrenergic alpha 2C receptor expressed in CHO cells after 60 mins by scintillation counting; format: cell-based
Homo sapiens [18] = organism: Homo sapiens; test: Selectivity ratio of Ki for human D2L receptor expressed in HEK293 cells to Ki for human 5-HT6 receptor expressed in HEK293 cells; format: cell-based
[19] = biological target: 5-hydroxytryptamine receptor 2B (Homo sapiens) (UniProt P41595); test: Agonist activity at human recombinant 5-HT2B receptor expressed in HEK-293 cells assessed as IP1 accumulation at 1 uM after 30 mins by HTRF assay; format: functional, cell-based
[20] = Mutagenicity in Salmonella typhimurium TA100 at 0.2 to 16 ug/ml after 48 hrs by Ames test; format: toxicity; details: salmonella enterica subsp. enterica serovar typhimurium
Cytochrome P450 3A4 = Cytochrome P450 3A4 (Homo sapiens, UniProt P08684); test: Inhibition of human CYP3A4 expressed in supersomes assessed as testosterone 6beta-hydroxylation after 15 mins by HPLC analysis; format: ADME
D(2) dopamine receptor = D(2) dopamine receptor (Homo sapiens, UniProt P14416); test: Displacement of [3H]-Raclopride from human D2L receptor expressed in HEK293 cells by microbeta liquid scintillation counting; format: cell-based; method in brief: as §2
Cytochrome P450 2C19 = Cytochrome P450 2C19 (Homo sapiens, UniProt P33261); test: Inhibition of human CYP2C19 expressed in supersomes assessed as perazine N-demethylation after 15 mins by HPLC analysis; format: ADME
[21] = biological target: Voltage-gated inwardly rectifying potassium channel KCNH2 (Homo sapiens, UniProt Q12809); test: Displacement of [3H]Dofetilide from human recombinant ERG expressed in HEK293 cells at 10 to 50 uM after 60 mins by scintillation counting; format: cell-based; details: hek293, 1 h
D(3) dopamine receptor [22] = biological target: T2, D(3) dopamine receptor; test: Antagonist activity at human recombinant dopamine D3 receptor expressed in CHO cells assessed as inhibition of dopamine-induced cAMP accumulation after 30 mins by HTRF assay; format: functional, cell-based
[23] = Solubility of the compound at pH 7.4; format: physicochemical; details: buffer
[24] = Ratio of drug level in Wistar rat brain to plasma at 3 mg/kg, ip after 15 to 90 mins by LC-MS/MS analysis; format: ADME, organism-based; details: read-out: BPR; method in brief: as §1

T2 sequence (P35462 whole entry): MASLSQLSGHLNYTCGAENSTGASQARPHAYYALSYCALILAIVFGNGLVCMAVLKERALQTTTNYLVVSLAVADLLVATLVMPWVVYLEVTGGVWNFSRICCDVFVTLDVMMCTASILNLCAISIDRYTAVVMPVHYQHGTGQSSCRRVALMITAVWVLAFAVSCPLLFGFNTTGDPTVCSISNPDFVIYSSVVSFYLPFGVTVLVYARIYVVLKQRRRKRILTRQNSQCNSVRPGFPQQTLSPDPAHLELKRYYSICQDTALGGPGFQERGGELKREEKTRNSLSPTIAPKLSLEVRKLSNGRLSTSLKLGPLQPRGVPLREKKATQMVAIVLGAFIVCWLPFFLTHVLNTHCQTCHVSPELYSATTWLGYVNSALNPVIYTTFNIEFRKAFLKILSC
Chain of D(2) dopamine receptor (P14416 whole entry): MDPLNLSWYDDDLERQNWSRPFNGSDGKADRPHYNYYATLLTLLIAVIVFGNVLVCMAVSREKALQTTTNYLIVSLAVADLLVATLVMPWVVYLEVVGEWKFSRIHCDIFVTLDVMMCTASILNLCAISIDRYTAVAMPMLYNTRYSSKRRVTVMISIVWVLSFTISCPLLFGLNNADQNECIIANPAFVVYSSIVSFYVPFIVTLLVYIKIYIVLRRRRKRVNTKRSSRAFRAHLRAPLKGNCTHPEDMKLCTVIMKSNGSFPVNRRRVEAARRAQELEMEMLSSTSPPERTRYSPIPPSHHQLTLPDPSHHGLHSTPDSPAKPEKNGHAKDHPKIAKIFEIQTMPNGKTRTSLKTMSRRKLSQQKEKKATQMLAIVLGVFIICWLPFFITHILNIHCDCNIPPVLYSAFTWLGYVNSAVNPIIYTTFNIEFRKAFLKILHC
Chain of Cytochrome P450 2D6 (P10635 whole entry): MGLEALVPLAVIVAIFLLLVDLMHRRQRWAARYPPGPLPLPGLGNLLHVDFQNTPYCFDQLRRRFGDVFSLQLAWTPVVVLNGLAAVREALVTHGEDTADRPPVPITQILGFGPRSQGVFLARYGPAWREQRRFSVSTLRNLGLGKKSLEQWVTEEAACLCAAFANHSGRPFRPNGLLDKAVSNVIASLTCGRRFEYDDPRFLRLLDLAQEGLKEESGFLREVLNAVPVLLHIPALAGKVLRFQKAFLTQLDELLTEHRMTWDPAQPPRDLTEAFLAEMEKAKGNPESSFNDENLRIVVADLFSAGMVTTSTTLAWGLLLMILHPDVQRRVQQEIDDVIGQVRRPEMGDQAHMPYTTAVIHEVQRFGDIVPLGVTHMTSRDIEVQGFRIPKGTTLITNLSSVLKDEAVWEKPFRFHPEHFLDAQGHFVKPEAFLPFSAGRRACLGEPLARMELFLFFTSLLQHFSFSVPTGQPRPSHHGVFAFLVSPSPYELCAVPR
Chain of Alpha-2C adrenergic receptor (Homo sapiens) (P18825 whole entry): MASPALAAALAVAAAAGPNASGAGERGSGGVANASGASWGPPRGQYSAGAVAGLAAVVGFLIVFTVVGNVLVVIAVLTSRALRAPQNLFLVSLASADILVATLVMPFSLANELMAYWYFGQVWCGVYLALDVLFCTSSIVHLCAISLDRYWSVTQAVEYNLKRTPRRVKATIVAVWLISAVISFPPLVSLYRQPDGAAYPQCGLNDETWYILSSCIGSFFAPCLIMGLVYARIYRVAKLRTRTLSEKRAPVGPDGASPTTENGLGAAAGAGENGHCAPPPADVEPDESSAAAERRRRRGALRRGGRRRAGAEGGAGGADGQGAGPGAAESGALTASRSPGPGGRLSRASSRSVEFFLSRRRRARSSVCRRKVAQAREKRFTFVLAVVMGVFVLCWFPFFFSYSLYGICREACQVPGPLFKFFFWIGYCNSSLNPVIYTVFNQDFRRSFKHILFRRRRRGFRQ
Chain of Cytochrome P450 3A4 (P08684 whole entry): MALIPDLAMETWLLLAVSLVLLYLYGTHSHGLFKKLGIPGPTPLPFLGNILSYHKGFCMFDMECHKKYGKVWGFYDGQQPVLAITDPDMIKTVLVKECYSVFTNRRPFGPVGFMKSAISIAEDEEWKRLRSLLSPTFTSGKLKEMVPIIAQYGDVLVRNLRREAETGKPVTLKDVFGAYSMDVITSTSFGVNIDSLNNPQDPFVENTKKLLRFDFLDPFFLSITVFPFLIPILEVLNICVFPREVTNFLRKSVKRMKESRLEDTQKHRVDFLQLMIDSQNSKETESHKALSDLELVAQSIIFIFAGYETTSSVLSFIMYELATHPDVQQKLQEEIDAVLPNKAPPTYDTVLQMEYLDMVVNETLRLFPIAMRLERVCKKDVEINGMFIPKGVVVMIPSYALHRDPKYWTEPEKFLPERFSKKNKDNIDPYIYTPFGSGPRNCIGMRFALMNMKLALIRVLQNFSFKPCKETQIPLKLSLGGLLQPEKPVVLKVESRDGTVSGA
Chain of Histamine H1 receptor (Homo sapiens) (P35367 whole entry): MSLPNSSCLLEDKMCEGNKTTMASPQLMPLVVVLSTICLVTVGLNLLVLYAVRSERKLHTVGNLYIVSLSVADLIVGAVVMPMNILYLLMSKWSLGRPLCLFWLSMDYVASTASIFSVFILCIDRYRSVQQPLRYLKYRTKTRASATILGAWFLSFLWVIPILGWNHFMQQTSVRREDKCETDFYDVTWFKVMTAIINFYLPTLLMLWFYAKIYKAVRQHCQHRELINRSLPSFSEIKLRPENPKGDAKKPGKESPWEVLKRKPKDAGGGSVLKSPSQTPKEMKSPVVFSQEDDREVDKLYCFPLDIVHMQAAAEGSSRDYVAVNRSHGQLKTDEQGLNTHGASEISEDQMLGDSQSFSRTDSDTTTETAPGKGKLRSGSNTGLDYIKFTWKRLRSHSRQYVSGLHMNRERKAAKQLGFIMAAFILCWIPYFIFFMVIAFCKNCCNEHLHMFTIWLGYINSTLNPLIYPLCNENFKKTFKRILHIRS
Chain of 5-hydroxytryptamine receptor 2B (Homo sapiens) (P41595 whole entry): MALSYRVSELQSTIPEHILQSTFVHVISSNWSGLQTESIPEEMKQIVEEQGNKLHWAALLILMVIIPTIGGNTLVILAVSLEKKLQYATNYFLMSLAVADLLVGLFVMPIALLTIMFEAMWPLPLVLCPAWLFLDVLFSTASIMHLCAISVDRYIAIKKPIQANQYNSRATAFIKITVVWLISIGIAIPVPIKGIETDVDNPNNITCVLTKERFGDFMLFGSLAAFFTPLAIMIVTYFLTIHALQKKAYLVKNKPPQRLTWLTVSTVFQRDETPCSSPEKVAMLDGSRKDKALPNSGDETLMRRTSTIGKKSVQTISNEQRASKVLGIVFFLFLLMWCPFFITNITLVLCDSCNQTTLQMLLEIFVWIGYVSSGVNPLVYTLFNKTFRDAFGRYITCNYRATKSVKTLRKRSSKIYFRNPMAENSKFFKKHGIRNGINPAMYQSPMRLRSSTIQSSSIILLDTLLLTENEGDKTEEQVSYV
Chain of 5-hydroxytryptamine receptor 7 (P34969 whole entry): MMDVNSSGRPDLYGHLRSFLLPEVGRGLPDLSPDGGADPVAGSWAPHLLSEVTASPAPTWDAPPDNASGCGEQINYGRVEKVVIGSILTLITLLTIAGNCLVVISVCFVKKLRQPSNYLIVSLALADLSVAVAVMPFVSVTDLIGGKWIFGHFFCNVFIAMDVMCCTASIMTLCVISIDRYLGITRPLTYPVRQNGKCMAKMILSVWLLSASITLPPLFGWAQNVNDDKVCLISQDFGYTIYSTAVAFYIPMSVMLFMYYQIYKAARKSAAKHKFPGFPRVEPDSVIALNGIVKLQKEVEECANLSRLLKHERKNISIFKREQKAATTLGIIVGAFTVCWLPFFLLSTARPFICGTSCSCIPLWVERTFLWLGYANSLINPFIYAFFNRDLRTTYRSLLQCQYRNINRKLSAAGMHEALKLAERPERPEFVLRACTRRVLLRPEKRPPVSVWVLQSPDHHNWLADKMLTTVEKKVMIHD
Chain of 5-hydroxytryptamine receptor 6 (P50406 whole entry): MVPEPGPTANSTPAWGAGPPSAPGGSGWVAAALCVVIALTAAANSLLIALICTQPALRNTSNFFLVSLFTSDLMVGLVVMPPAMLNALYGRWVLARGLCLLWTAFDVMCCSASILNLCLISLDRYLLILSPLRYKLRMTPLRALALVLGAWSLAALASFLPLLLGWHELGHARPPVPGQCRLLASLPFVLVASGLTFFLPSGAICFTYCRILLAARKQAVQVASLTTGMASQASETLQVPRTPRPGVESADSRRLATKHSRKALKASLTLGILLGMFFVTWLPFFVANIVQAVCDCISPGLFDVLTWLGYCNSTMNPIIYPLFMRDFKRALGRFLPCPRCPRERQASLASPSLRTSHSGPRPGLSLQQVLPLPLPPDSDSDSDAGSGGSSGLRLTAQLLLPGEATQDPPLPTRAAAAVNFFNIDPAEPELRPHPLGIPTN
Chain of 5-hydroxytryptamine receptor 2C (Homo sapiens) (P28335 whole entry): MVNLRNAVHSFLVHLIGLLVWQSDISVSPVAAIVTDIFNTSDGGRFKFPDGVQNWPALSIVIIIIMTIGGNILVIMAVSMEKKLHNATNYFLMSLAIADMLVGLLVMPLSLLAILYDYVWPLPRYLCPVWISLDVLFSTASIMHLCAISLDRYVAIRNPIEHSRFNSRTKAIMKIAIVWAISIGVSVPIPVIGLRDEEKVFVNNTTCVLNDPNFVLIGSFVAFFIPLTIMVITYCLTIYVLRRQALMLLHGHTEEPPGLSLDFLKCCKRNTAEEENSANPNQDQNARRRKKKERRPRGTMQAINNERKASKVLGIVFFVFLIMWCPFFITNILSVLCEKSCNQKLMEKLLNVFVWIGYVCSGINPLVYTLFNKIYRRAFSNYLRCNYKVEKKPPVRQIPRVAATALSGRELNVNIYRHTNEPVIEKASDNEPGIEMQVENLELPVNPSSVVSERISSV

With `COc1ccc2c(c1)c(C1=CCNCC1)cn2S(=O)(=O)c1ccc2cccnc2c1` as the compound, how does the concentration at 0.5 h [1] read?
Its concentration at 0.5 h is 21.9 ng/g.

And the Ratio Ki (Homo sapiens [2])?
The Ratio Ki was 70.

And the Ratio Ki (Homo sapiens [3])?
The Ratio Ki was 70.

And the Ki [4]?
Its Ki is 5.04 µM.

What about the Ratio Ki (Homo sapiens [5]) of the same compound?
The Ratio Ki was 70.

What about the Ki [6] of the same compound?
Its Ki is 6.25 µM.

What about the Activity (Rattus norvegicus [7]) of the same compound?
Its Activity is “Active”.

What about the Ki (D(3) dopamine receptor [8]) of the same compound?
Its Ki is 0.032 µM.

What about the Ki [9] of the same compound?
The Ki was 0.002 µM.

What about the Activity (Rattus norvegicus [10]) of the same compound?
Its Activity is “Active”.

What about the IC50 (Cytochrome P450 2D6) of the same compound?
The IC50 was over 100 µM.

What about the inhibition [11] of the same compound?
Its inhibition is 9%.

What about the Activity [12] of the same compound?
The Activity was “Non-Toxic”.

What about the IC50 (Cytochrome P450 2C9) of the same compound?
The IC50 was over 100 µM.

What about the inhibition [13] of the same compound?
The inhibition was 18%.

And the inhibition [14]?
The inhibition was 11%.

What about the inhibition [15] of the same compound?
The inhibition was 4%.

And the inhibition [16]?
The inhibition was 41%.

What about the inhibition [17] of the same compound?
The inhibition was 18%.

What about the Ratio Ki (Homo sapiens [18]) of the same compound?
Its Ratio Ki is 70.

What about the Activity [19] of the same compound?
The Activity was under 13%.

What about the Activity [20] of the same compound?
The Activity was “Non-Toxic”.

What about the IC50 (Cytochrome P450 3A4) of the same compound?
The IC50 was 20 µM.

And the Ki (D(2) dopamine receptor)?
The Ki was 0.24 µM.

And the IC50 (Cytochrome P450 2C19)?
Its IC50 is over 100 µM.

What about the “inhibition (INH)” value [21] of the same compound?
The value was “Not Active”.

What about the inhibition (D(3) dopamine receptor [22]) of the same compound?
Its inhibition is “inactive”.

And the solubility [23]?
Its solubility is over 5000 µg/mL.

What about the Kp [24] of the same compound?
Its Kp is 0.1 to 0.6.

Which results are given for `COc1ccc2c(c1)c(C1=CCNCC1)cn2S(=O)(=O)c1cncc2ccccc12`?
concentration at 0.5 h [1]: 18.6 ng/g; Ratio Ki (Homo sapiens [2]): 70; Ratio Ki (Homo sapiens [3]): 70; Ki [4]: 5.01 µM; Ratio Ki (Homo sapiens [5]): 70; Ki [6]: 7.83 µM; Activity (Rattus norvegicus [7]): Active; Ki (D(3) dopamine receptor [8]): 0.15 µM; Ki [9]: 0.003 µM; Activity (Rattus norvegicus [10]): Active; IC50 (Cytochrome P450 2D6): > 100 µM; inhibition [11]: 15%; Activity [12]: Non-Toxic; IC50 (Cytochrome P450 2C9): > 100 µM; inhibition [13]: 15%; inhibition [14]: 0%; inhibition [15]: 6%; inhibition [16]: 40%; inhibition [17]: 21%; Ratio Ki (Homo sapiens [18]): 70; Activity [19]: < 13%; Activity [20]: Non-Toxic; IC50 (Cytochrome P450 3A4): 26 µM; Ki (D(2) dopamine receptor): 3.32 µM; IC50 (Cytochrome P450 2C19): > 100 µM; inhibition (INH) [21]: Not Active; inhibition (D(3) dopamine receptor [22]): inactive; solubility [23]: > 5000 µg/mL; Kp [24]: 0.1 to 0.6
